# Compound activity deposited in PubChem by The Scripps Research Institute Molecular Screening Center.
# Shown are actives, neighbours in structure and some others; about 2.5% of the full set was active somewhere.
# GSTO1 inh: GSTO1 inhibition, counter-screen for RBBP9 inhibitors; AID 1974; P78417; 300,000 compounds, 1.1% hits; inhibition, % at 5.96 µM; recombinant GSTO1, activity-based probe fluorescence polarization;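 active means inhibition above the campaign mean inhibition plus 3 SD, cut at about 35% in these data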;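 further: 0% = GSTO1-1 with DMSO and 100% = wells lacking GSTO1-1 enzyme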
# PAD4 inh: PAD4 (human) enzyme inhibition. recombinant PAD4, RCA probe fluorescence polarization. inhibition, % at 6.36 µM. 330,000 compounds, 0.41% hits;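 active means percent inhibition above a cutoff equal to the mean of all tested compounds plus 3 SD, cut at about 15% in these data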;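 further: 0% = PAD4 with RCA probe and DMSO and 100% = probe without PAD4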
# Target sequence (Q9UM07 whole entry, looked up): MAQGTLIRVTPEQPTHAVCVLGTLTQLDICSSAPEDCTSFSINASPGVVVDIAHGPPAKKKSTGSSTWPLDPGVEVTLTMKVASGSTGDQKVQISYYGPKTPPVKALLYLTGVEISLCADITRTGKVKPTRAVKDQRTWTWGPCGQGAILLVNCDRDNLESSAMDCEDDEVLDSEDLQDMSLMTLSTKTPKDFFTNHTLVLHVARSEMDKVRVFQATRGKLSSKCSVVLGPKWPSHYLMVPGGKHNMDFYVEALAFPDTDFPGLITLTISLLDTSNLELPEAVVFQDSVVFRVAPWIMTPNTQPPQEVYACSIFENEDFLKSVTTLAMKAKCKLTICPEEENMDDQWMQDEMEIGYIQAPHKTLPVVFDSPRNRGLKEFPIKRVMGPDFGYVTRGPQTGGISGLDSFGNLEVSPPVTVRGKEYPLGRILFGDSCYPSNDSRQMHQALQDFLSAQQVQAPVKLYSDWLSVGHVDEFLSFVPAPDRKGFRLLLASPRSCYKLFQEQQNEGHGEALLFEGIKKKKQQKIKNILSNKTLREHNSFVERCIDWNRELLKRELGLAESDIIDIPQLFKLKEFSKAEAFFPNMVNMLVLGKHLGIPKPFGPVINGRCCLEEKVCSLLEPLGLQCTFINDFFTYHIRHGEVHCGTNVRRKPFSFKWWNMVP
# PRMT1 FP inh: blocks human protein arginine methyltransferase 1 | Q99873 | recombinant PRMT1, activity-based probe fluorescence polarization | inhibition, % at 2.79 µM | 370,000 compounds, 1.3% hits | AID 652257;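 active means inhibition above about 21% made by adding two undisclosed values, limit read from the data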
# eLon inh: E. coli protease La inhibition. inhibition, % at 7.94 µM. P0A9M0. 360,000 compounds, 0.42% hits. purified E. coli Lon protease, fluorescence polarization; in the data active means inhibition above about 13%, passing the limit was not always enough;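 further: 0% = enzyme with probe and DMSO and 100% = no enzyme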
# TDP2 absorb: TDP2 (human) inhibition, absorbance primary screen. O95551. recombinant TDP2, T5PNP hydrolysis, p-nitrophenol absorbance 415 nm. inhibition, % at 12.8 µM. 370,000 compounds, 0.34% hits;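 active means inhibition above the mean of all tested compounds plus 3 SD, set per campaign, cut at about 25% in these data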;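 further: 0% = DMSO with enzyme and 100% = buffer with substrate but no TDP2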
#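 Read-out basis: percent inhibition. System: recombinant human TDP2. Buffer or medium: Mg2+-containing Tris-HCl buffer, pH 7.5. Repeats: single replicate. Timing: reaction 2 h, 37 °C. Benchmarks: high control without enzyme, low control DMSO plus TDP2. Probe or stimulus: 5 mM T5PNP. Doses: 12.8 µM only. Measured by: epi absorbance of p-nitrophenol freed from T5PNP by hydrolysis.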
# PAD4 FP conf: confirmation of human PAD4 inhibitors; shares compounds with PAD4 inh; recombinant PAD4, RCA probe fluorescence polarization; inhibition, % at 6.36 µM; 1,200 compounds, 28% hits; AID 488796;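 active means mean inhibition across replicates above the hit cutoff set by the earlier primary screen, cut at about 15% in these data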;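 further: inhibitors block active-site labeling by the probe so polarization falls; 0% = PAD4 with probe and DMSO and 100% = probe without PAD4 enzyme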
# * marks the source's active call; other numbers are inactive results; x = no result shown.
SMILES,GSTO1 inh,PAD4 inh,PRMT1 FP inh,eLon inh,TDP2 absorb,PAD4 FP conf
COC(=O)[C@]12C[C@H](CC(=O)NCc3cccc(C(F)(F)F)c3)C(=O)N(Cc3ccc4c(c3)OCO4)C1=C[C@H](C(C)C)O[C@@H]2C1CC1,x,x,-0.8,x,4.3,x
CN(C)c1ccc(NC(=S)c2ccc3ccccc3n2)cc1,30.0,38.5*,8.9,-2.7,6.8,6.3
FC(F)Oc1ccc(-c2csc(NNC3=NCCCCC3)n2)cc1,14.7,19.5*,38.4*,-4.6,0.2,4.5
Cc1noc(C)c1S(=O)(=O)NCc1ccc2c(c1)OCO2,4.7,25.4*,-6.1,-2.6,-6.2,0.0
O=C(CSc1nnc(-c2cccnc2)n1Cc1ccco1)Nc1ccc(F)cc1Cl,x,x,12.7,x,-1.7,x
Cc1ccc2c(c1)sc(-c1ccc(N(C)C)cc1)[n+]2C,2.5,19.0*,18.1,-3.8,1.5,-1.8
CC(C)c1cccc(C(C)C)c1NC(=O)CN1C(=O)NC2(CCCCCCC2)C1=O,x,18.1*,-0.3,7.0,-4.2,7.7
CCOC(=O)Cn1cc(CN2CCS(=O)(=O)N(Cc3ccc(Cl)cc3)C(C(=O)OC)C2)nn1 (stereo unspecified),x,x,-0.8,x,0.4,x
CCN(C(=O)COC(=O)CNC(=O)c1ccccc1C)C1=CCCCC1,x,0.5,3.5,-3.3,11.6,x
NNC(=O)c1snnc1-c1ccccc1,-0.1,39.6*,-1.2,-0.1,0.9,13.9
CCn1c(=O)c([N+](=O)[O-])c(N2CCN(Cc3ccc4c(c3)OCO4)CC2)c2ccccc21,4.0,2.0,3.5,0.9,-10.8,x
CCCCNC[C@@]12CO[C@H](c3ccc(Cl)cc3)N1[C@@H](c1ccc(Cl)cc1)SC2,x,x,2.8,x,7.1,x
CCC(C(=O)Nc1ccccc1N1CCCC1)c1cccc(OC)c1 (stereo unspecified),x,x,0.4,x,7.2,x
CC1(C)CC(=O)C2=C(C1)Nc1ccccc1NC2c1ccc(F)cc1 (stereo unspecified),2.0,-6.3,-1.2,3.5,8.3,x
OCCNC(=S)Nc1ccc2nsnc2c1,85.1*,28.4*,0.9,-4.9,-5.8,5.8
COc1cc(S(=O)(=O)N(Cc2ccc(C)cc2)Cc2ccco2)ccc1-n1cnnn1,5.9,-3.0,-0.1,-2.2,1.8,x
CCOC(=O)CNC(=O)c1sc(NC(=O)c2cccc(F)c2)nc1C,1.1,25.3*,-0.4,1.1,8.5,2.2
O=C(c1cccc(I)c1)N1CCC(Oc2cccnc2)CC1,x,x,-3.7,x,-2.1,x
Cc1[nH]n(-c2ccccc2)c(=O)c1C(c1ccccc1[N+](=O)[O-])C(C#N)C#N (stereo unspecified),7.7,22.3*,5.6,16.5,74.9*,2.3
Cc1ccc(C)c(NC(=S)c2ccc3ccccc3n2)c1,5.5,0.3,1.4,-0.5,6.6,x
CCCCC1=CC2=C(c3ccco3)C(=O)C(C)(OC(=O)c3ccc(OC)cc3)C(=O)C2=CN1CC(C)C (stereo unspecified),7.1,0.6,11.1,16.8,10.0,x
Cc1cc2cc(CNC(=O)COc3ccccc3)ccc2n1C,3.5,32.5*,0.1,22.7,12.7,5.9
CCOc1ccc(N2C(=O)CC(Sc3ccccc3C(=O)O)C2=O)c([N+](=O)[O-])c1 (stereo unspecified),14.4,26.2*,68.2*,-0.6,-1.0,12.6
Clc1ccc(-n2nnnc2Sc2ncnc3sccc23)cc1,-17.5,20.6*,7.1,5.5,1.5,21.0*
COc1ccc2cc(C(c3nnnn3C(C)(C)C)N3CCc4ccccc4C3)c(=O)[nH]c2c1 (stereo unspecified),3.0,-15.5,x,x,x,x
SMILES,GSTO1 inh,PAD4 inh,PRMT1 FP inh,eLon inh,TDP2 absorb,PAD4 FP conf
COc1ccc(N2CCC(CNC(=S)Nc3cccc(C)c3)C2)cc1 (stereo unspecified),-3.9,-7.5,4.5,-15.6,-1.1,x
COc1ccc(-c2nc(C(=O)NCCCN3CCOCC3)cc3c2[nH]c2ccccc23)cc1OC,-15.8,59.0*,0.9,-2.5,-2.5,67.4*
Cc1sc2ncnc(Sc3nnnn3-c3ccccc3)c2c1C,-6.1,27.9*,-0.3,-3.3,-3.1,16.6*
COc1cc(C#N)c(N=C(SCC#N)N2CCOCC2)cc1OC,13.3,24.9*,0.7,-12.4,-7.9,28.2*
CCN(Cc1ccc2c(c1)OCCO2)C(=O)CSc1nc(C)nc2sc(C)c(C)c12,x,78.8*,3.8,-9.8,-2.6,-3.5
CCOC(=O)CC[C@H]1CC[C@]2(CCCN(C(=O)c3cccnc3)C2)O1,x,x,-1.0,x,7.1,x
CC(=O)Nc1cccc(C(=O)N2CCN(S(=O)(=O)c3ccc(C4CCCCC4)cc3)CC2)c1,x,x,-3.1,-6.7,-1.7,x
COCCNC(=O)C[C@H]1CC[C@H]2[C@@H](COc3ccc(NC(=O)Nc4cccc(F)c4)cc3C(=O)N2C)O1,x,x,5.0,x,1.7,x
Cc1c([N+](=O)[O-])cnc(Sc2ccccc2)c1[N+](=O)[O-],13.0,26.1*,4.6,-3.3,-16.2,14.2
COc1ccccc1N1CCN(C(=O)c2coc(=O)c(Br)c2)CC1,-2.3,34.3*,0.4,-2.0,20.8,-0.6
Cc1[nH]n(-c2ccccc2)c(=O)c1N=Nc1ccccc1,-7.5,-5.9,-1.3,-5.4,12.3,x
CCCCN1C(=O)Nc2ccccc2S1=O (stereo unspecified),13.2,15.8*,-1.0,-7.7,5.8,10.3
Cc1ncc(N=Nc2ccc(F)cc2)c(-c2ccc(Cl)cc2)n1,4.6,18.4*,-0.1,10.6,11.4,0.7
COc1ccccc1C1Nc2ccccc2NC2=C1C(=O)CC(C)(C)C2 (stereo unspecified),2.0,-2.6,1.9,-3.7,-6.2,x
O=C1C=C(Nc2ccc(F)cc2)c2ccccc2C1=O,x,40.2*,-0.5,-5.2,19.1,38.5*
Cc1cc2c(cc1C)N(C(=O)CSc1nncn1C)C(C)(C)c1ssc(=S)c1-2,-5.8,33.3*,8.8,-5.0,-11.1,32.5*
Cc1cc(C)c2c(CN3CCCCC3)cc(=O)oc2c1,-2.4,-3.6,-0.9,21.5,-7.1,x
COc1ccc([N+](=O)[O-])cc1NC(=O)/C=C/C(=O)O,-4.6,-2.3,1.6,-6.0,0.4,x
COC(=O)[C@H](C(C)C)N(CCc1cn(CC2CCCCC2)nn1)S(=O)(=O)c1ccccc1Br,x,x,-1.3,x,1.7,x
COC(=O)CSc1nc(SC)nc2c1sc1nc(-c3ccco3)c3c(c12)CC(C)(C)OC3,x,x,4.0,-2.3,-6.5,x
O=C(Nc1ccc(Cl)cc1)Nc1ccccc1Sc1ncc([N+](=O)[O-])s1,-20.0,21.9*,49.6*,-4.5,-2.2,14.2
O=S(=O)(CCSc1nc2ccccc2s1)c1nc2ccccc2s1,-6.8,49.5*,10.3,5.5,-14.9,40.9*
Cc1ccc(N2CC(C(=O)N3CCC(C(=O)Nc4nnc(C(C)(C)C)s4)CC3)CC2=O)cc1 (stereo unspecified),1.4,-6.2,1.4,1.1,11.1,x
COCCCNc1nc2ccccc2nc1NS(=O)(=O)c1cccs1,-3.5,16.0*,2.8,2.0,5.4,-10.6
COC(=O)[C@@H](Cc1c[nH]c2ccccc12)NC(=O)CNC(=O)c1ccccc1OC,1.6,1.9,-5.7,3.3,-9.3,x
COCCCN(C(=O)CCSc1ccc(F)cc1)c1c(N)n(Cc2ccccc2)c(=O)[nH]c1=O,6.9,-3.5,0.1,-1.6,-8.2,x
